CHT inh – inhibitors of human choline transporter CHT | High affinity choline transporter 1 (Homo sapiens), Q9GZV3 | CHT-expressing cells, membrane potential dye, choline response; active compounds read low | B-score at 10 µM | 310,000 tested, 0.86% active | AID 488975, 2010;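 active means B-score over 3 SD under the library average, and starting fluorescence ratio not unusually high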;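 further: choline stimulus applied at its EC90 after an EC20 pre-addition; B-score computed on integrated fluorescence ratio after choline addition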
ABCB6 inh 2 – ABCB6 transporter inhibitors, primary screen, K562-ABCB6 cells, flow cytometry, MLPCN library. ATP-binding cassette sub-family B member 6 (Homo sapiens), Q9NP58. fluorescence ratio to DMSO, % at 10 µM. 360,000 tested, 0.19% active. K562-ABCB6 porphyrin accumulation, 1 h; active compounds read low. AID 602162, 2011;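 active means fluorescence ratio to DMSO below 75%, the collection mean minus 3 SD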;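 further: signal is porphyrin accumulated inside mitochondria; lower ratio means ABCB6 inhibition with less porphyrin fluorescence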
Target sequence (Q9NP58 whole entry, looked up): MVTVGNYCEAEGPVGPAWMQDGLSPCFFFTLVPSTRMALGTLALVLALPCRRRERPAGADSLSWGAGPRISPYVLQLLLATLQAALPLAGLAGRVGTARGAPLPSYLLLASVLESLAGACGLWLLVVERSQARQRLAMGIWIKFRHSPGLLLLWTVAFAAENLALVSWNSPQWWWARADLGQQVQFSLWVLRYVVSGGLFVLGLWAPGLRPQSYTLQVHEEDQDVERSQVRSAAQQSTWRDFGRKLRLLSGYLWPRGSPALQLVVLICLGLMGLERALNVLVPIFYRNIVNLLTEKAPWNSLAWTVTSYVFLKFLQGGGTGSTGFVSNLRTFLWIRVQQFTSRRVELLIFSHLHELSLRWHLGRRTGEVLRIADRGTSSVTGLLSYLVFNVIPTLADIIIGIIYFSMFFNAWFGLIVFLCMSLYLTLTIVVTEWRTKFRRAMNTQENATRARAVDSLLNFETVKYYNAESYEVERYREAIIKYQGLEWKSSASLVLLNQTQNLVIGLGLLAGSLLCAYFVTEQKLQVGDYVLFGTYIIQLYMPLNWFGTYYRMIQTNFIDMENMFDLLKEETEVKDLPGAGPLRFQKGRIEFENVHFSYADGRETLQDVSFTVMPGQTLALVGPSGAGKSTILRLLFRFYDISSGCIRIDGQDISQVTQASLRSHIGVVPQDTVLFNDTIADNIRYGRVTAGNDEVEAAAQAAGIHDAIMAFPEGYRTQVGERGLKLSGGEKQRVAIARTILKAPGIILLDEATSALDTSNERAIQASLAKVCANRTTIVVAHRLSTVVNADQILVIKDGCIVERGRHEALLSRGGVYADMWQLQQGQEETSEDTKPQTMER
TNAP inh noacc – human TNAP enzyme inhibitors, primary screen, biochemical, luminescent, no phosphate acceptor, uHTS. Alkaline phosphatase, tissue-nonspecific isozyme (Homo sapiens), P05186. purified TNAP, CDP-star luminescence, 30 min. inhibition, % at 20 µM. 200,000 tested, 0.26% active. AID 1012, 2008;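 active means tissue-nonspecific alkaline phosphatase inhibition above about 50% at 20 µM in the single-dose screen, limit read from the data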
TNAP inh hi DEA – human TNAP enzyme inhibitors, primary screen, biochemical, luminescent, high phosphate acceptor level, uHTS; purified TNAP, CDP-star luminescence, 1 M DEA; Alkaline phosphatase, tissue-nonspecific isozyme (Homo sapiens), P05186; inhibition, % at 20 µM; 200,000 tested, 0.03% active;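 active means over 50% inhibition of tissue-nonspecific alkaline phosphatase at 20 µM in the single-dose screen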
CHT allo act – CHT positive allosteric modulators, primary screen, cell-based, membrane potential dye, choline EC20 | B-score at 10 µM | AID 488977, 2010 | 310,000 tested, 0.49% active | High affinity choline transporter 1 (Homo sapiens), Q9GZV3 | CHT-expressing cells; active compounds read high; LV-AA mutant CHT in HEK293 cells;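 active means initial fluorescence not abnormally high and integrated response B-score, plate-corrected, over 3 SD above library mean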
TNAP act hi DEA – TNAP activators at high phosphate acceptor level, primary screen, biochemical, luminescence, uHTS. Alkaline phosphatase, tissue-nonspecific isozyme (Homo sapiens), P05186. AID 1136, 2008. activation factor at 20 µM. purified TNAP, CDP-star luminescence, 1 M DEA, 30 min; active compounds read high; 0 = EDTA background, 1 = DMSO-only activity. 200,000 tested, under 10 active;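 active means activation factor at least 2 at 20 µM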
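Measured by: Luminescent substrate turnover signal | Test system: Human TNAP | Input: TNAP 1/800 final | Dosing: 20 µM single point | Schedule: 30 min, room temperature | Controls: EDTA wells as negative control, DMSO wells as positive control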
Large screens that a line does not name were inactive. An excerpt weighted towards active compounds, which were near 1.4% of everything screened.

Cc1cc(C)cc(C(=O)Nc2ccc(N3CCN(C(=O)c4ccco4)CC3)cc2)c1	none (no result: TNAP inh noacc, TNAP inh hi DEA, TNAP act hi DEA)
CCOC(=O)c1sc(NC(=O)CSc2n[nH]c(-c3ccccc3)n2)c(C#N)c1C	TNAP inh noacc 76
CS(=O)(=O)c1sc(C#N)c2c1C(=O)CC(c1ccccc1)C2 (configuration not stated)	CHT inh -7.11 (no result: TNAP inh noacc, TNAP inh hi DEA, TNAP act hi DEA)
COc1ccc(-n2nnnc2SCC(=O)NNC(=O)c2ccc([N+](=O)[O-])cc2)cc1	ABCB6 inh 2 69.0
CCN1C/C(=C/c2ccc(OC)c(O)c2)C(=O)/C(=C/c2ccc(OC)c(O)c2)C1	TNAP inh noacc 56
COc1cc2c(C(=O)NCCCN3CC(C)CC(C)C3)cn(CC(C)C)c(=O)c2cc1OC (configuration not stated)	CHT inh -5.8
O=C1OC(c2ccccc2)c2ccc3ccccc3c21 (configuration not stated)	none
Oc1ccc(N=Nc2n[nH]c(-c3ccc(Cl)cc3)n2)cc1	TNAP inh noacc 68.7
CCOC(=O)CNS(=O)(=O)c1ccc2c3c(cccc13)C(=O)N2CC	none
O=c1/c(=C/c2ccco2)sc2nc(-c3ccccc3Br)nn12	TNAP inh noacc 58
COc1ccc(-c2nc(SC(CC(=O)NCCO)c3cccs3)n[nH]2)cc1 (configuration not stated)	TNAP inh noacc 71
COc1ccc(C2=NOC(COc3ccc4c(C)cc(=O)oc4c3)C2)c(OC)c1 (configuration not stated)	none (no result: TNAP inh noacc, TNAP inh hi DEA, TNAP act hi DEA)
CCOC(=O)C1Cc2c([nH]c3ccccc23)C(C)N1 (configuration not stated)	none
CCCC1(c2ccccc2)NC(=O)N(CC(=O)c2[nH]c(C)c(C(=O)OCC)c2C)C1=O (configuration not stated)	CHT inh -9.8
O=C(CSc1n[nH]c(-c2ccccc2)n1)c1ccccc1	TNAP inh noacc 56
CC(C)(C)NC(=O)CN1CCN(C(=O)CCl)CC1	none
O=[N+]([O-])c1cc(-c2ccc(/C=N/n3cnnc3)o2)ccc1Cl	CHT allo act 6.46 (no result: TNAP inh noacc, TNAP inh hi DEA, TNAP act hi DEA)
COc1ccc(-c2[nH]ncc2CNCCCSC)cc1F	none
O=[N+]([O-])c1nn(-c2ccc3c(c2)OCCO3)n(O)c1=Nc1ccc(Cl)cc1	none
COc1ccc(-c2cc(-c3ccc(OC)cc3)[nH]n2)cc1	TNAP inh noacc 66
COc1cc(CNCCc2ccc(F)cc2)ccc1OCc1ccc(Cl)nc1	CHT inh -5.9
COc1ccc(-c2cc(C(=O)O)[nH]n2)cc1OC	none
O=[N+]([O-])c1ccc(N=Nc2ccc(O)cc2O)cc1	CHT inh -9.9
Cn1c(SCc2cc([N+](=O)[O-])cc3c2OCOC3)nnc1-c1ccccn1	none
O=C(CSc1n[nH]c(-c2ccccc2Br)n1)NCCN1C(=O)CSC1=O	TNAP inh noacc 84
N=C1N(/N=C/c2ccccc2)C(=Nc2ccccc2)C(=S)N1c1ccccc1	none
CCC(=O)c1ccc(OCC(=O)OC(C)C(=O)N2CCc3ccccc32)cc1 (configuration not stated)	none (no result: TNAP inh noacc, TNAP inh hi DEA, TNAP act hi DEA)
CN(C1=C(N2CCCCC2)C(=O)c2ccccc2C1=O)c1ccccc1	CHT inh -5.8
CCCC(=O)Nc1nnc(SCC(=O)NC2CC2)s1	none (no result: TNAP inh noacc, TNAP inh hi DEA, TNAP act hi DEA)
CCCc1cc(=O)[nH]c(SCC(=O)N2c3ccccc3CC2C)n1 (configuration not stated)	none (no result: CHT inh, TNAP inh noacc, TNAP inh hi DEA, CHT allo act, TNAP act hi DEA)
COc1ccc(-c2nc(N)n[nH]2)cc1	TNAP inh noacc 63

Bioassay records from PubChem BioAssay.
